Legend:
[1] = test system: Erk-MAP kinase in Grb2-/- mESCs; assay: Erk-MAP kinase activation; format: cell-based, mouse; settings: SU5402 10 μM
Procedure, shortened: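 Grb2-/- mouse ES cells (line described previously) were transfected with Lipofectamine LTX. Constructs were WT or chimeric Grb2 in pCAGGS, driven by a β-actin promoter. Cells were selected with puromycin for 48 h before analysis.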

Grb2-/- mESCs = assay: mESC priming; format: cell-based, mouse; settings: Grb2-/- mESCs expressing the construct; Nanog/Dnmt3b expression signature
Procedure, shortened: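 Grb2-/- mESCs were transfected (Lipofectamine LTX) with WT or chimeric Grb2 in pCAGGS under a β-actin promoter, then puromycin-selected for 48 h before analysis. Dnmt3b levels were quantified as mean ± standard deviation (n=3). Regular colonies were also immunostained for Nanog and Dnmt3b.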

Ptpn11 = target: T1, Ptpn11 (Mus musculus, UniProt P35235); assay: FLAG IP of FLAG-tagged Grb2 constructs compared with Ptpn11 level in cell lysate; format: cell-based; settings: Ptpn11 in FLAG IP versus cell lysate, mESCs; data not shown
T1 sequence (P35235 1-593): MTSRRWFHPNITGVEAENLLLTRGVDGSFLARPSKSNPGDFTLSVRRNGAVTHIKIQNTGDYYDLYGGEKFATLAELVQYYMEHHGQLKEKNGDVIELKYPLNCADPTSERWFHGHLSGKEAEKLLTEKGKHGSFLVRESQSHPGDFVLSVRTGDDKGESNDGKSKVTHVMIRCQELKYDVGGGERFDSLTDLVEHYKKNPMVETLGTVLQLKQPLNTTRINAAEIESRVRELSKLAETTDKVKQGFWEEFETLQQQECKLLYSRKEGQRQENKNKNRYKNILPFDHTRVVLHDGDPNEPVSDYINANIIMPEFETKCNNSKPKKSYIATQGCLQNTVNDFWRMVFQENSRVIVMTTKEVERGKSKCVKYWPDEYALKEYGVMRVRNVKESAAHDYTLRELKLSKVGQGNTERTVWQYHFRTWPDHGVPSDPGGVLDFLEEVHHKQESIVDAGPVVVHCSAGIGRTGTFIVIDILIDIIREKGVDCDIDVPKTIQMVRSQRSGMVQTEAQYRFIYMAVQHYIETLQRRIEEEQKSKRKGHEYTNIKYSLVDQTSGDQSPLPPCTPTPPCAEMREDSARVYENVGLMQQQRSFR

Row | effect on activation of Erk-MAP kinase by chGrb2(Ptpn11_pY580) or WT Grb2 [1] | Ptpn11 in the cell engaged (Ptpn11) | Compound | restoration of mESC priming (Grb2-/- mESCs)
1 | blocked |  | Cc1c[nH]c(/C=C2\C(=O)Nc3ccccc32)c1CCC(=O)O [SU5402] | 
2 |  | approximately 20% | WT Grb2: vector-derived FLAG-tagged wild-type Grb2 adaptor protein | reestablished

From PMC4090938 (Molecular cell, 2014)
